Experimental data: ChEMBL document CHEMBL1828528, “Acyclic nucleoside thiophosphonates as potent inhibitors of HIV and HBV replication” (Eur J Med Chem, 2011)

What was measured:
[1] = (§1) Cytotoxicity against human CEM cells; assay type: cell-based, CCRF-CEM; settings: CCRF-CEM (CEM) cells
Method in brief: (§2)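 Mock-infected CEM cells cultured alongside the anti-HIV assay with compound dilutions for 4 days at 37 °C. CC50 is the concentration inhibiting CEM cell proliferation by 50%.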

[2] = Stability of compound in complete culture medium assessed as compound degradation into 9-(2-Phosphonomethoxypropyl)-adenine after 24 hrs by HPLC analysis; assay type: physicochemical
Method in brief: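 Compound diluted to 0.1 mM final in one of two media and incubated at 37 °C: RPMI-1640 with 10% heat-inactivated FCS, or CEM-SS cell extract (soluble proteins 3 mg/mL in 10 mM Tris-HCl pH 7.4, 140 mM KCl). Aliquots were taken over time, frozen at −80 °C, then run on C18 reverse-phase HPLC with on-line filtration, TEAB/acetonitrile gradient and 260 nm detection. Degradation products were identified by co-injection.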

[3] = system: Human immunodeficiency virus 1; experiment: Ratio EC50 for PMPA to compound for HIV1 clade B isolate 2056 infected in human H9 cells assessed as inhibition of viral replication; assay type: functional
[4] = system: Human immunodeficiency virus 1; experiment: Ratio EC50 for PMPA to compound for HIV1 clade C isolate 2914 infected in human H9 cells assessed as inhibition of viral replication; assay type: functional
[5] = system: Human immunodeficiency virus 1; experiment: Ratio EC50 for PMPA to compound for HIV1 clade D isolate 1649 infected in human H9 cells assessed as inhibition of viral replication; assay type: functional
[6] = system: Human immunodeficiency virus 1; experiment: Ratio EC50 for PMPA to compound for HIV1 clade A/E isolate 2165 infected in human H9 cells assessed as inhibition of viral replication; assay type: functional
CCRF-CEM = experiment: as §1; assay type: cell-based; settings: ccrf-cem; method in brief: as §2
[7] = system: Human immunodeficiency virus 1; experiment: Ratio EC50 for PMEA to compound for HIV1 clade B isolate 2056 infected in human H9 cells assessed as inhibition of viral replication; assay type: functional
Method in brief: (§3)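 Ratio computed as EC50 of PMEA divided by EC50 of the test compound, both measured against the same clinical isolate in H9 cells.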

[8] = system: Human immunodeficiency virus 1; experiment: Ratio EC50 for PMEA to compound for HIV1 clade C isolate 4110 infected in human H9 cells assessed as inhibition of viral replication; assay type: functional; method in brief: as §3
[9] = system: Human immunodeficiency virus 1; experiment: Ratio EC50 for PMEA to compound for HIV1 clade D isolate 1649 infected in human H9 cells assessed as inhibition of viral replication; assay type: functional; method in brief: as §3

| SMILES | CC50 [1] | Activity [2] | Ratio EC50 [3] | Ratio EC50 [4] | Ratio EC50 [5] | Ratio EC50 [6] | CC50 (CCRF-CEM) | Ratio EC50 [7] | Ratio EC50 [8] | Ratio EC50 [9] |
| --- | --- | --- | --- | --- | --- | --- | --- | --- | --- | --- |
| C[C@H](Cn1cnc2c(N)ncnc21)OCP(=O)([O-])[S-].[Na+].[Na+] (stereo not given in full) | > 250 µM | 77% | 2.77 | 0.89 | 0.14 | 1.5 | – | – | – | – |
| Nc1ncnc2c1ncn2CCOCP(=O)([O-])[S-].[Na+].[Na+] (stereo not given) | – | – | – | – | – | – | 233 µM | 0.29 | 6 | 0.11 |
